# STAT1 activator – STAT1 signaling activation | hit rate 2.6% among 200,000 | activation (% of control), % at 5.5 µM | NIH 3T3 STAT1-luciferase reporter, IFN-gamma, luminescence; 100% = IFN-gamma alone, no compound;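 active = activation above the screen-wide mean activation plus 3 SD, cut at about 130% in these data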
# FLuc stim CS – firefly luciferase counter-screen for stimulation assays | P08659 | ATPlite luciferase biochemical, luminescence, 10 min; 0 = ATP-free wells, 1 = DMSO control | activation factor at 10 µM | 200,000 tested, under 10 active | AID 1027;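 active = luciferase activation factor, scaled between plate controls, of at least 2 with compound at 10 µM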
# Target sequence (P08659 whole entry, looked up): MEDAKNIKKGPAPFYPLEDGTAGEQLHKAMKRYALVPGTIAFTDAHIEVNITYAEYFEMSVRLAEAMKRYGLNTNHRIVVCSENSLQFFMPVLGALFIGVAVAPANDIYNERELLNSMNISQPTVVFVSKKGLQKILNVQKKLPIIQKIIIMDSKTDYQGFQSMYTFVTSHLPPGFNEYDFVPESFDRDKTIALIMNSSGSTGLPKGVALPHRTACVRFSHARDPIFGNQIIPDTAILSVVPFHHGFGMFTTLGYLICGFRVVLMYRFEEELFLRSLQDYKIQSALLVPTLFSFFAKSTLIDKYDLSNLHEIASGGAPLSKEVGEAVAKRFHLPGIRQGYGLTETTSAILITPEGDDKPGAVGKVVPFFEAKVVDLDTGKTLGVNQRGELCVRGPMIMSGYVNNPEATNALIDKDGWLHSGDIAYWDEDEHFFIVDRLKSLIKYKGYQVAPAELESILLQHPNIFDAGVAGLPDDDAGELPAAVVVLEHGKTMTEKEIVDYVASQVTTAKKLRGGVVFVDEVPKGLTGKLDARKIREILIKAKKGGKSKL
#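 Material: Luciferase/luciferin reagent mix | Doses: Test compounds dosed from 2 mM stocks in 100% DMSO | Timing: 10 min incubation after luciferase reagent addition, room temperature | Measured by: Luminescence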
# NF-kB expr up – NF-kB expression increase, human neuronal cells; NF-kB reporter expression; hits give high values; fold change at 12.5 µM; hit rate 1.6% among 190,000; AID 1239; in the data active = fold change above about 3.3
# APP 5'UTR act – APP 5'UTR luciferase reporter activation; SH-SY5Y APP 5'UTR luciferase reporter, luminescence; zero percent = DMSO vehicle wells; activation, % at 2 µM; hit rate 1% among 190,000;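 active = activation above a set limit, based on mean plus 3 SD of controls, cut at about 140% in these data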
# FLuc inh counter – inhibits firefly luciferase, flagging false hits in luciferase inhibition screens | P08659 | ATPLite firefly luciferase biochemical luminescence, 10 min | inhibition, % at 10 µM | hit rate 1.5% among 200,000 | AID 1006;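 active = inhibition above about 50% when tested at 10 µM, limit read from the data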
# A number is an active result; . = inactive; / = no result shown. Compounds with a hit are over-represented: about 4.3% of the library has one in this group of screens.
SMILES,STAT1 activator,FLuc stim CS,NF-kB expr up,APP 5'UTR act,FLuc inh counter
COc1ccc2nc(Nc3sc4c(c3C(N)=O)CCCC4)sc2c1,.,.,.,.,.
O=C(OC1Cn2c(=O)ccc(=O)n2C1)c1ccccc1,.,.,.,.,.
COc1ccc(NS(=O)(=O)c2cc([N+](=O)[O-])ccc2N/N=C\c2c(C)[nH]c3ccccc23)cc1,.,.,.,/,.
O=C(Nc1ccccc1Cl)c1cccc(COc2cc(Cl)ccc2Cl)c1,129.3,.,.,.,.
C(=N\Nc1ccccn1)/c1ccc2c(c1)OCCO2,137,.,.,140,78
O=C1/C(=C\c2ccc([N+](=O)[O-])cc2)CCc2ccccc21,.,.,.,136,81
COC(=O)Nc1nnc(/C=C/c2ccc(OC)cc2)s1,.,.,.,.,52
CCN(CC)c1ccc(/C=N/NC(=O)c2c(Cl)c(C)nn2C)cc1,.,.,.,.,.
Cc1ccc(SCC(=O)Nc2ccc(N3CCN(C)CC3)c(F)c2)cc1,133,.,.,.,.
Cc1cccc(NC(=S)NNC(=O)c2ccc3c(c2)OCO3)c1,.,.,.,.,79
CC1CCCN(CCOc2ccc3ccccc3c2Br)C1 (stereo not drawn),.,.,.,.,.
COc1ccc(NC(=O)C2CCCN2C(=O)Oc2ccccc2)cc1 (stereo not drawn),.,.,.,.,.
COc1cccc(-c2nc(-c3ccc4c(c3)NC(=O)CO4)cs2)c1,142,.,.,.,.
O=c1oc2ccc3ccccc3c2cc1-c1nc2ccccc2o1,.,/,/,.,/
CCc1ccc(/C=N\NC(=O)c2ccc(Br)o2)s1,146,.,.,.,.
O=C(OCc1nc2ccccc2s1)c1ccco1,143,.,.,.,.
O=C(c1cccnc1)C1CCCN(Cc2nc(Cc3ccccc3)no2)C1 (stereo not drawn),.,.,.,.,.
O=C(CCN1C(=O)c2cccc3cccc(c23)C1=O)Nc1ccon1,.,.,.,.,.
Clc1ccc(/C=N/NC(=Nc2ccccc2)c2ccccn2)c(Cl)c1,.,.,.,164,.
CNC(=O)c1cc2c(s1)-c1ccccc1CC2,144,.,.,.,.
S=C(NCC1CCCO1)NC1CCCC1 (stereo not drawn),.,.,.,.,.
O=C(CSc1nnc(-c2cccs2)n1Cc1ccco1)Nc1ccc2c(c1)OCO2,.,.,.,.,.
COc1ccc(OC)c(N/C(C)=C/C(=O)c2ccc(Br)cc2)c1,.,.,.,.,.
CN(C)S(=O)(=O)c1ccc(NC(=O)CN2CCCc3ccccc32)cc1,.,.,.,.,.
CC(=O)NC(Cc1ccccc1C)C(=O)NC1CCN(c2ncccc2[N+](=O)[O-])CC1 (stereo not drawn),.,.,.,.,.
SMILES,STAT1 activator,FLuc stim CS,NF-kB expr up,APP 5'UTR act,FLuc inh counter
CCOc1ccc(/C=C/C(=O)c2c(O)c3ccccc3oc2=O)cc1,.,.,.,.,67
COc1ccc2o/c(=N/NC(=O)c3cccs3)c(C(N)=O)cc2c1,138,.,.,.,.
O=C1CCN(c2ccc([N+](=O)[O-])cc2F)CC1,.,.,.,.,.
COc1ccccc1CNC(=O)CN(Cc1ccc(Cl)cc1)S(C)(=O)=O,.,.,.,.,.
O=C(/C=C/c1ccc(Cl)cc1Cl)Nc1cccc(S(=O)(=O)NC2=NCCCCC2)c1,.,.,.,.,55
Fc1ccc(/C=N/Nc2nc3ccccc3[nH]2)cc1F,.,.,.,.,.
Cc1cc(C(=O)Nc2sc3c(c2C#N)CCCC3)no1,.,.,.,.,83.7
O=C(CSc1ncc(-c2ccc(F)cc2)n1Cc1ccco1)Nc1ccc2c(c1)OCO2,138,.,.,.,.
Cc1cnc(NC(=O)c2ccco2)s1,139,.,.,.,.
O=C(O)COc1ccc(NC(=O)c2ccco2)cc1,.,.,.,.,.
Cc1cc(C)c[n+](-c2nc3ccccc3nc2C(=C=[N-])C#N)c1,.,.,4.39,.,.
CCCCCc1ccc(-c2ccc(OC)cc2)nc1,139.5,.,3.37,.,.
Cn1nc(C(=O)Nc2ccc3c(c2)OCCO3)cc1C(=O)O,.,.,.,.,65
C/C(CC(=O)NC(C)(C)C)=N\NC(=O)c1ccccc1N,128.6,.,.,.,.
CC1CCN(C(=O)C2CCC(C)(C(=O)O)C2(C)C)CC1 (stereo not drawn),.,.,.,.,.
O=C(CCC1CCCN(C(=O)c2ccc3cc[nH]c3c2)C1)NCc1ccc(F)c(F)c1 (stereo not drawn),.,.,.,.,.
Cc1cnc(NC(=O)CSc2ccccc2)s1,.,.,.,.,.
COc1ccc(Nc2nnc(SCC(=O)N3CC(=O)Nc4ccccc43)s2)cc1,.,.,.,.,55
CC(=O)OCc1nc2ccccc2s1,135,.,.,.,.
Cc1ccc(C(=O)N/N=C2\CCCc3ccccc32)c(C)c1,129,.,.,.,.
c1csc(-c2cnc3ccccc3n2)c1,129,.,.,.,.
CCc1nnc(NC(=O)c2ccc(OC)cc2)s1,.,.,4,.,83
CCN=c1scc(-c2ccc(F)cc2)n1/N=C/c1ccccn1,138,.,5,.,.
O=C(CCNC(=O)c1ccccc1Cl)Nc1ccc(Cl)c(C(F)(F)F)c1,.,.,.,.,.
CCOc1ccccc1/C=C(/NC(=O)c1ccccc1)C(=O)N(CC)CC,.,.,.,.,.
SMILES,STAT1 activator,FLuc stim CS,NF-kB expr up,APP 5'UTR act,FLuc inh counter
COc1cc2nc(CN(C)Cc3ccc(C(C)(C)C)cc3)[nH]c(=O)c2cc1OC,.,.,.,.,85
C=CCn1c(N)c(C(=O)Nc2ccc(C)cc2)sc1=S,131,.,.,.,.
O=C(/C=C/Nc1ccc([N+](=O)[O-])cc1Br)c1cccc2ccccc12,.,.,.,149,.
CC(C)CNC(=O)CN(C1CCCCC1)S(=O)(=O)c1ccccc1,.,.,.,.,.
CCOc1ccc(C(=O)/C=C/Nc2ccc(S(=O)(=O)N=C(N)N)cc2)cc1,131,.,.,.,.
Cc1ccc(/C=N/NC(=O)c2ccccc2OCc2cccc(Br)c2)o1,.,.,.,.,.
CCSc1nnc(NC(=O)c2ccc3ccccc3n2)s1,141.5,.,.,.,.
Cc1occc1C(=O)N/N=C/C(Br)=C/c1ccccc1,148,.,6.4,155,.
O=C(COc1cccc(Cl)c1Cl)Nc1ccc2c(c1)CCC2,.,.,.,.,.
CC(C)(C)c1ccc(C(=O)Nc2ccc(Cl)cc2)cc1,130,.,.,.,.
Cn1nc(CSc2ccccc2)c(C=O)c1Cl,.,.,.,.,.
CCN(CC(=O)Nc1cc(Cl)ccc1C)c1ncnc2sc(C)c(C)c12,.,.,.,.,.

# Screening results (PubChem)
